According to ChEMBL document CHEMBL4219039, “Group-Based Optimization of Potent and Cell-Active Inhibitors of the von Hippel-Lindau (VHL) E3 Ubiquitin Ligase: Structure-Activity Relationships Leading to the Chemical Probe …” (J Med Chem, 2018):
pKd: −log10 of the molar value. Calls of active or inactive are those of the source. The calls are words filed in the database; no cut-off is given here.

Columns and labels:
[1] = target: T1, Von Hippel-Lindau disease tumor suppressor/Elongin B/Elongin C (Homo sapiens, UniProt P40337)
[2] = Chromatographic hydrophobicity index, log D of the compound at pH 7.4 by HPLC analysis; format: physicochemical; settings: buffer
Outline: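 DMSO stocks (10 mM) diluted to 0.25 mM in 50:50 acetonitrile:water. Run on C18 HPLC at 20 °C, 1 mL/min. Mobile phase 10 mM ammonium acetate pH 7.4 with an acetonitrile gradient. Retention times calibrated against a standard mix of eleven reference compounds, then converted to CHIlogD.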

[3] = target: T2, Von Hippel-Lindau disease tumor suppressor/Elongin B/Elongin C (Homo sapiens) (UniProt P40337+Q15370+Q15369); experiment: Inhibition of VBC in human HeLa cells assessed as HIF-1alpha stabilization by measuring HIF-1alpha protein levels at 50 uM after 2 hrs by Western blot analysis; format: cell-based; parameters: scale not given: the % may be the effect or the level left
Outline: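 HeLa (ATCC) grown in DMEM with 10% FBS, L-glutamine and penicillin/streptomycin at 37 °C; mycoplasma-tested. Treated 2 h in fresh medium, 1% DMSO as vehicle control. Lysed in RIPA buffer with protease inhibitors, SDS-PAGE, nitrocellulose blot. Anti-HIF-1α probed with β-actin as loading control, IRDye 800CW secondary for detection. Levels normalized to a reference VHL inhibitor.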

[4] = Passive permeability of the compound in pH 7.4 PBS at 10 uM after 5 hrs by UPLC-MS/MS method based PAMPA; format: ADME; settings: pH 7.4, 5 h
Outline: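 Precoated PAMPA plate with lipid–oil–lipid trilayer filter. Compound at 10 μM in PBS pH 7.4 (≤5% DMSO) in the donor well, PBS in the acceptor well. Held 5 h at room temperature; both compartments quantified by UPLC-MS/MS. Pe calculated from peak areas; data accepted only if recovery exceeded 70%. Propranolol as control.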

[5] = target: T1, Von Hippel-Lindau disease tumor suppressor/Elongin B/Elongin C; experiment: Displacement of FAM-labeled HIF-1alpha peptide from VBC (unknown origin) by fluorescence polarization assay
[6] = target: T2, Von Hippel-Lindau disease tumor suppressor/Elongin B/Elongin C (Homo sapiens); experiment: Binding affinity to VBC (unknown origin) assessed as dissociation rate constant at 50 uM after 160 secs at 10 degC by surface plasmon resonance assay; format: protein-complex assay
Outline: (§1)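 SPR on a Biacore T100 at 10 and 20 °C against VBC complex. Ligand stock 50 μM in DMSO, 2-fold serial dilutions in SPR buffer (20 mM HEPES, 150 mM NaCl, 1 mM DTT, 0.005% Tween P20, pH 7.0). Kd taken as koff/kon.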

[7] = target: T2, Von Hippel-Lindau disease tumor suppressor/Elongin B/Elongin C (Homo sapiens); experiment: Binding affinity to VBC (unknown origin) assessed as dissociation rate constant at 50 uM after 160 secs at 20 degC by surface plasmon resonance assay; format: protein-complex assay
Outline: as §1

[8] = Half life in plasma (unknown origin) at pH 7.4 at 50 uM up to 180 mins by UPLC-MS/MS analysis; format: ADME, cell-free
Outline: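 Compound at 50 μM incubated at 37 °C in prewarmed plasma buffered to pH 7.4 (70:30 plasma to buffer). Aliquots were taken at 0, 30, 60, 120 and 180 min and quenched in acetonitrile with donepezil internal standard. Samples were centrifuged and analysed by UPLC-MS/MS. The rate constant was fitted as exponential decay of the compound/internal standard peak-area ratio.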

[9] = target: T2, Von Hippel-Lindau disease tumor suppressor/Elongin B/Elongin C (Homo sapiens)
[10] = target: T2, Von Hippel-Lindau disease tumor suppressor/Elongin B/Elongin C (Homo sapiens); experiment: Binding affinity to VBC (unknown origin) assessed as association rate constant at 50 uM after 60 secs at 20 degC by surface plasmon resonance assay; format: protein-complex assay
Outline: as §1

[11] = target: T2, Von Hippel-Lindau disease tumor suppressor/Elongin B/Elongin C (Homo sapiens); experiment: Binding affinity to VBC (unknown origin) assessed as association rate constant at 50 uM after 60 secs at 10 degC by surface plasmon resonance assay; format: protein-complex assay
Outline: as §1

[12] = Intrinsic clearance in CD1 mouse liver microsomes at 0.5 uM up to 30 mins by UPLC-MS/MS analysis; format: ADME, microsome; settings: 0.5 h
Outline: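 Compound at 0.5 μM with female CD1 mouse liver microsomes (0.5 mg/mL) in 50 mM potassium phosphate pH 7.4, started with excess NADPH. Samples quenched in acetonitrile at 0, 3, 6, 9, 15 and 30 min; UPLC-MS/MS against internal standard. Decay rate constant converted to CLi assuming 52.5 mg microsomal protein/g liver. Verapamil as assay control.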

[13] = target: T1, Von Hippel-Lindau disease tumor suppressor/Elongin B/Elongin C; remark: listed apart in the source
[14] = target: T1, Von Hippel-Lindau disease tumor suppressor/Elongin B/Elongin C; remark: listed apart in the source
[15] = target: T2, Von Hippel-Lindau disease tumor suppressor/Elongin B/Elongin C (Homo sapiens); remark: listed apart in the source
HeLa [16] = experiment: Antiproliferative activity against human HeLa cells assessed as reduction in cell proliferation at 150 uM incubated for 24 to 72 hrs by haemocytometry; format: cell-based
HeLa [17] = experiment: Antiproliferative activity against human HeLa cells assessed as reduction in colony formation at 150 uM incubated for 24 hrs by crystal violet staining based assay; format: cell-based
Outline: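 HeLa cells, 500–2000 per well, seeded one day before exposure to 150 μM compound; 1% DMSO as vehicle control. Medium replaced after 24 h treatment, then grown a further week. Stained with 0.005% crystal violet in 25% methanol for 10 min at room temperature. Colonies counted on scanned plates.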

[18] = target: T2, Von Hippel-Lindau disease tumor suppressor/Elongin B/Elongin C (Homo sapiens); experiment: Inhibition of VBC in human HeLa cells expressing HRE-luciferase reporter gene assessed as reduction in HIF transcriptional activity at 1 to 250 uM after 24 hrs by luciferase reporter gene assay; format: cell-based

T1 sequence (P40337 whole entry, looked up): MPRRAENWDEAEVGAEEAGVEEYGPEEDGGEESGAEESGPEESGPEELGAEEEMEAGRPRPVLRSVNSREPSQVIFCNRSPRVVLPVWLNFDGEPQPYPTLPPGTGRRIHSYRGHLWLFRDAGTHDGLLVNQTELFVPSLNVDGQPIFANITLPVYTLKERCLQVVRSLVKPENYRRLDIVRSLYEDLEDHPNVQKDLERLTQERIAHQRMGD
T2 sequence (P40337 whole entry, looked up): as above
T2 sequence (Q15369 whole entry, looked up): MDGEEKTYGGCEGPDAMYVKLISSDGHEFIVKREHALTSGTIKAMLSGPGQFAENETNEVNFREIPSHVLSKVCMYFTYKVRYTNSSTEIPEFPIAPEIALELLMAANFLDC
T2 sequence (Q15370 whole entry, looked up): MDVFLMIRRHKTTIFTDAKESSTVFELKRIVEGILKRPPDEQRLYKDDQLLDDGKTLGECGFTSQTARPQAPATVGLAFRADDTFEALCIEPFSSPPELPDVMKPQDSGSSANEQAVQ

| chromatographic logD [2] | Activity [3] [%] | permeability [4] [×10⁻⁶ cm/s] | pKd [5] | SMILES | also measured |
| --- | --- | --- | --- | --- | --- |
| 0.71 | 34 | 0.03 | 6.49 | Cc1ncsc1-c1ccc(CNC(=O)[C@@H]2C[C@@H](O)CN2C(=O)[C@@H](NC(=O)C2COC2)C(C)(C)C)cc1 | pKd [1]: 6.64 |
| – | 46 | – | 6.43 | Cc1ncsc1-c1ccc(CNC(=O)[C@@H]2C[C@@H](O)CN2C(=O)[C@@H](NC(=O)C2(F)CC2)C(C)O)cc1 (single isomer, unassigned) | – |
| – | 89 | – | 6.70 | Cc1ncsc1-c1ccc(CNC(=O)[C@@H]2C[C@@H](O)CN2C(=O)[C@@H](NC(=O)C(Cl)(Cl)Cl)C(C)(C)C)cc1 | – |
| – | 33 | – | 5.85 | Cc1ncsc1-c1ccc(CNC(=O)[C@@H]2C[C@@H](O)CN2C(=O)[C@@H](N2CCCC2=O)C(C)(C)C)cc1 | – |
| – | 28 | – | 6.30 | Cc1ncsc1-c1ccc(CNC(=O)[C@@H]2C[C@@H](O)CN2C(=O)[C@@H](NC(=O)C2CC(=O)C2)C(C)(C)C)cc1 | – |
| 1.14 | 105 | 0.61 | 6.77 | Cc1ncsc1-c1ccc(CNC(=O)[C@@H]2C[C@@H](O)CN2C(=O)[C@@H](NC(=O)C2CC2)C(C)(C)C)cc1 | pKd [1]: 6.88 |
| 0.61 | 20 | 0.01 | 6.52 | CC(=O)NC1(C(=O)N[C@H](C(=O)N2C[C@H](O)C[C@H]2C(=O)NCc2ccc(-c3scnc3C)cc2)C(C)(C)C)CC1 | pKd [1]: 6.86 |
| – | 12 | – | 5.31 | CC(=O)N1CC(C(=O)N[C@H](C(=O)N2C[C@H](O)C[C@H]2C(=O)NCc2ccc(-c3scnc3C)cc2)C(C)(C)C)C1 | – |
| 1.34 | 156 | 1.5 | 6.77 | CC(=O)C1(C(=O)N[C@H](C(=O)N2C[C@H](O)C[C@H]2C(=O)NCc2ccc(-c3scnc3C)cc2)C(C)(C)C)CC1 | pKd [1]: 6.97; K [6]: 0.069 s⁻¹; K [7]: 0.169 s⁻¹; half-life at 50 µM [8]: > 3 h; T1/2 [15]: 4.1 s; T1/2 [9]: 10 s; K [10]: 8.2 ×10⁵ /M/s; K [11]: 6 ×10⁵ /M/s; intrinsic clearance (CLint) [12]: 2.5 mL/min/g; pKd [13]: 7.01; pKd [14]: 6.94 |
| – | 95 | – | 6.57 | Cc1ncsc1-c1ccc(CNC(=O)[C@@H]2C[C@@H](O)CN2C(=O)[C@@H](NC(=O)C(F)(F)F)C(C)(C)C)cc1 | – |
| – | 26 | – | – | CC(=O)N(C)[C@H](C(=O)N1C[C@H](O)C[C@H]1C(=O)NCc1ccc(-c2scnc2C)cc1)C(C)(C)C | – |

More lines, now with the values behind:

| SMILES | chromatographic logD [2] | Activity [3] [%] | permeability [4] [×10⁻⁶ cm/s] | pKd [5] | also measured |
| --- | --- | --- | --- | --- | --- |
| Cc1ncsc1-c1ccc(CNC(=O)[C@@H]2C[C@@H](O)CN2C(=O)[C@@H](NC(=O)C2CCC2)C(C)(C)C)cc1 | 1.3 | 138 | 1.16 | 6.60 | pKd [1]: 6.68; K [6]: 0.14 s⁻¹; K [7]: 0.256 s⁻¹; half-life at 50 µM [8]: > 3 h; T1/2 [9]: 4.95 s; K [10]: 1.1 ×10⁶ /M/s; K [11]: 5.17 ×10⁵ /M/s; intrinsic clearance (CLint) [12]: 3 mL/min/g; pKd [13]: 6.63; pKd [14]: 6.57 |
| Cc1ncsc1-c1ccc(CNC(=O)[C@@H]2C[C@@H](O)CN2C(=O)[C@@H](NC(=O)OC(C)(C)C)C(C)(C)C)cc1 | – | 12 | – | 5.19 | – |
| Cc1ncsc1-c1ccc(CNC(=O)[C@@H]2C[C@@H](O)CN2C(=O)[C@@H](NC(=O)C(C)(C)F)C(C)(C)C)cc1 | – | 19 | – | 6.11 | – |
| CC(=O)N[C@@H](C)C(=O)N1C[C@H](O)C[C@H]1C(=O)NCc1ccc(-c2scnc2C)cc1 | – | 12 | – | – | – |
| Cc1ncsc1-c1ccc(CNC(=O)[C@@H]2C[C@H](O)CN2C(=O)[C@@H](NC(=O)C2(F)CC2)C(C)(C)C)cc1 | – | – | – | – | Activity (HeLa [16]): Toxic; Activity (HeLa [17]): Toxic |
| Cc1ncsc1-c1ccc(CNC(=O)[C@@H]2C[C@@H](O)CN2C(=O)[C@@H](NC(=O)CC(C)(C)C)C(C)(C)C)cc1 | – | 65 | – | 6.35 | – |
| Cc1ncsc1-c1ccc(CNC(=O)[C@@H]2C[C@@H](O)CN2C(=O)[C@@H](NC(=O)C2(C#N)CC2)C(C)(C)C)cc1 | 1.4 | 190 | 1.94 | – | half-life at 50 µM [8]: > 3 h; Activity (HeLa [16]): Non-Toxic; Activity (HeLa [17]): Non-Toxic; intrinsic clearance (CLint) [12]: 3.1 mL/min/g |
| Cc1ncsc1-c1ccc(CNC(=O)[C@@H]2C[C@@H](O)CN2C(=O)[C@@H](NC(=O)CO)C(C)(C)C)cc1 | 0.65 | 16 | 0.01 | 6.70 | pKd [1]: 6.98 |
| Cc1ncsc1-c1ccc(CNC(=O)[C@@H]2C[C@H](O)CN2C(=O)[C@@H](NC(=O)C2(C#N)CC2)C(C)(C)C)cc1 | – | – | – | – | Activity (HeLa [16]): Non-Toxic; Activity (HeLa [17]): Non-Toxic |
| Cc1ncsc1-c1ccc(CNC(=O)[C@@H]2C[C@@H](O)CN2C(=O)[C@@H](NC(=O)C2(F)CC2)C(C)(C)C)cc1 | 1.63 | 175 | 2.71 | – | K [6]: 0.058 s⁻¹; K [7]: 0.098 s⁻¹; half-life at 50 µM [8]: > 3 h; Activity (HeLa [16]): Toxic; T1/2 [15]: 7.07 s; T1/2 [9]: 11.9 s; Activity (HeLa [17]): Toxic; K [11]: 2.4 ×10⁶ /M/s; intrinsic clearance (CLint) [12]: 2.9 mL/min/g; inhibition [18]: Active |
| CCC(=O)N[C@H](C(=O)N1C[C@H](O)C[C@H]1C(=O)NCc1ccc(-c2scnc2C)cc1)C(C)(C)C | – | 98 | – | – | – |
| CC(=O)N[C@H](C(=O)N1C[C@H](O)C[C@H]1C(=O)NCc1ccc(-c2scnc2C)cc1)C(C)(C)C | 0.9 | 100 | 0.12 | – | half-life at 50 µM [8]: > 3 h; intrinsic clearance (CLint) [12]: 0.7 mL/min/g |
